Positions of bridges follow the written chain, without caps; N, C: chain ends. Non-standard residues stand in square brackets, D forms with d. Residues, ends and D or L forms follow the SMILES beside them. sY = N[C@@H](Cc1ccc(OS(=O)(=O)O)cc1)C(=O)O

For orientation: pKi means the negative decadic logarithm of the Ki, by convention in mol/L. A low value points to a large Ki. For orientation: Ki means a measure of affinity in units of concentration, obtained from inhibition or displacement. Low values mean tighter binding, high ones weaker binding. The term IC50 denotes the point on the concentration scale where inhibition reaches its midpoint.

The nature of assay [1]: Displacement of [3H]-epibatidine from Aplysia californica Acetylcholine-binding protein measured after 1 hr by liquid scintillation counter. An outline of the steps:
(§1)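 Recombinant AChBP expressed in E. coli (IPTG induction, 16 °C), coated onto wells at 1 ng μL−1. Incubated 1 h at 4 °C with [3H]-epibatidine (1 nM final) and increasing peptide in PBS with 0.05% BSA. Unbound ligand washed off; bound radioactivity counted by liquid scintillation. One-site competition fit gives Ki. Triplicate, three independent experiments; pKi as mean with 95% CI.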
In general terms: Displacement assays read how much labelled ligand stays bound in the presence of the test substance.

Assay [2] concerns the target Acetylcholine-binding protein (Lymnaea stagnalis, UniProt P58154). As to the kind of experiment: Displacement of [3H]-epibatidine from Lymnaea stagnalis Acetylcholine-binding protein measured after 1 hr by liquid scintillation counter. In a few lines:
as §1

For assay [3], the target named is Neuronal acetylcholine receptor; alpha3/beta4 (Homo sapiens, UniProt P30926+P32297). As to the kind of experiment: Antagonist activity at human alpha3beta4 nAChR in SH-SY5Y cells assessed as inhibition of calcium flux by FLIPR assay. It counts as cell-based. An outline of the steps:
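SH-SY5Y cells (endogenous α3β4), grown in RPMI with 15% FBS, plated 100 000/well and cultured 48 h. Loaded with calcium 4 dye for 30 min at 37 °C. Peptides in PSS (pH 7.4) added 10 min before nicotine 30 μM. Fluorescence read at 470–495 nm excitation, 515–575 nm emission, every 1 s. Normalised to maximal nicotine response; four-parameter Hill fit; pIC50. Triplicate, three independent experiments.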
On the technique in general: Calcium assays in cells follow changes in intracellular calcium, usually with a dye or a luminescent sensor.

Chain of Neuronal acetylcholine receptor; alpha3/beta4 (P30926 whole entry): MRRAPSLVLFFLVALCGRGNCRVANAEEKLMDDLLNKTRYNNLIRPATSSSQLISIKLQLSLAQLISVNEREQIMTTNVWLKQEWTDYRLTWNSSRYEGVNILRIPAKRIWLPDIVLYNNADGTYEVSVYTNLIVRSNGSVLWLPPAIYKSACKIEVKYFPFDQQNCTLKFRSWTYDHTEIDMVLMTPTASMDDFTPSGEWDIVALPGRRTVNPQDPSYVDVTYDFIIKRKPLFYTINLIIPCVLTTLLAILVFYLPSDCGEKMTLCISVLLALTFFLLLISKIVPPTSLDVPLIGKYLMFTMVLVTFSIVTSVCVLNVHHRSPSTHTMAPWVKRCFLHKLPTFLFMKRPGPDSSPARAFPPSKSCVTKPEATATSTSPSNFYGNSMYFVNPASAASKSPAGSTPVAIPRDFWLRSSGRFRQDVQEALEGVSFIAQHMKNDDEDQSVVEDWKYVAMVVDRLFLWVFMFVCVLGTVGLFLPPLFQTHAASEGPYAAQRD
Chain of Neuronal acetylcholine receptor; alpha3/beta4 (P32297 whole entry): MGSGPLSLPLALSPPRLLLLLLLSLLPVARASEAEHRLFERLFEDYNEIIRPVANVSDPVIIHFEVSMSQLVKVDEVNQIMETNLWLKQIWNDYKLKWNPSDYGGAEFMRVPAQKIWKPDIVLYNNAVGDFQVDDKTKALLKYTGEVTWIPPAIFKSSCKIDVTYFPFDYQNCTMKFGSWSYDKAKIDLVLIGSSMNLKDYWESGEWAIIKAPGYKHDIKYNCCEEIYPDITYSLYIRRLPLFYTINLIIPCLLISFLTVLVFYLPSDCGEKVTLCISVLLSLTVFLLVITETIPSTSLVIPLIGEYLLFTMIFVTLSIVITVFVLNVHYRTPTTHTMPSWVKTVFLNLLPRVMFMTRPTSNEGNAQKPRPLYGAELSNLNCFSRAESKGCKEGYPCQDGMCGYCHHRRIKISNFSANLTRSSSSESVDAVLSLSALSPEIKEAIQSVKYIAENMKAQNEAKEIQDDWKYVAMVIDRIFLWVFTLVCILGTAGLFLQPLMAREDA
Chain of Acetylcholine-binding protein (P58154 whole entry): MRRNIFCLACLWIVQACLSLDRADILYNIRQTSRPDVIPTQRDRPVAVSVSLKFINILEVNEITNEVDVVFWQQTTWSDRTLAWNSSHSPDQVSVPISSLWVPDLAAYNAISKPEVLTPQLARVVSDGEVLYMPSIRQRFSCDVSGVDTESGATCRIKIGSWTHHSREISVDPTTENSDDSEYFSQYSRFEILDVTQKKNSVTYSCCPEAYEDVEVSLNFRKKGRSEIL

Compound `CSCC[C@@H]1NC(=O)[C@H](CC(N)=O)NC(=O)[C@@H]2CSSC[C@H](NC(=O)CN)C(=O)N[C@@H](CSSC[C@@H](C(=O)O)NC(=O)[C@H](Cc3ccc(OS(=O)(=O)O)cc3)NC(=O)[C@H](CC(=O)O)NC(=O)[C@@H]3CCCN3C(=O)[C@H](CC(N)=O)NC(=O)[C@H](CC(N)=O)NC1=O)C(=O)N[C@@H](CO)C(=O)N[C@@H](CC(=O)O)C(=O)N1CCC[C@H]1C(=O)N[C@@H](CCCNC(=N)N)C(=O)N2` (H-GCCSDPRCNMNNPD[sY]C-OH; disulfide 2-8, 3-16) returned a pKi in assay [1] of 6.5. This compound showed a Ki in assay [2] above 100 µM. Besides, the IC50 in assay [3] was 0.501 µM.
`C[C@@H]1NC(=O)[C@H](C)NC(=O)[C@@H]2CSSC[C@H](NC(=O)CNC(=O)CN)C(=O)N[C@@H](CSSC[C@@H](C(=O)O)NC(=O)[C@H](Cc3ccc(O)cc3)NC(=O)[C@H](CC(=O)O)NC(=O)[C@H](CCC(N)=O)NC(=O)[C@H](CC(N)=O)NC(=O)[C@H](CC(N)=O)NC1=O)C(=O)N[C@@H](CO)C(=O)N[C@@H](Cc1cnc[nH]1)C(=O)N1CCC[C@H]1C(=O)N[C@@H](C)C(=O)N2` showed a pKi in assay [1] of 8. In addition, the Ki in assay [2] was above 100 µM.
For the compound `C[C@@H]1NC(=O)[C@H](C)NC(=O)[C@@H]2CSSC[C@H](NC(=O)CNC(=O)CN)C(=O)N[C@@H](CSSC[C@@H](C(N)=O)NC(=O)[C@H](Cc3ccc(O)cc3)NC(=O)[C@H](CC(=O)O)NC(=O)[C@H](CCC(N)=O)NC(=O)[C@H](CC(N)=O)NC(=O)[C@H](CC(N)=O)NC1=O)C(=O)N[C@@H](CO)C(=O)N[C@@H](Cc1cnc[nH]1)C(=O)N1CCC[C@H]1C(=O)N[C@@H](C)C(=O)N2`, the pKi in assay [1] was 8.96. The compound also had a Ki in assay [2] of 24.5 µM.
On the same counts, the results for `C[C@@H]1NC(=O)[C@H](C)NC(=O)[C@@H]2CSSC[C@H](NC(=O)CNC(=O)CN)C(=O)N[C@@H](CSSC[C@@H](C(N)=O)NC(=O)[C@H](Cc3ccc(OS(=O)(=O)O)cc3)NC(=O)[C@H](CC(=O)O)NC(=O)[C@H](CCC(N)=O)NC(=O)[C@H](CC(N)=O)NC(=O)[C@H](CC(N)=O)NC1=O)C(=O)N[C@@H](CO)C(=O)N[C@@H](Cc1cnc[nH]1)C(=O)N1CCC[C@H]1C(=O)N[C@@H](C)C(=O)N2` are 9.4 and 5.37 µM.
For the compound `CSCC[C@@H]1NC(=O)[C@H](CC(N)=O)NC(=O)[C@@H]2CSSC[C@H](NC(=O)CN)C(=O)N[C@@H](CSSC[C@@H](C(N)=O)NC(=O)[C@H](Cc3ccc(O)cc3)NC(=O)[C@H](CC(=O)O)NC(=O)[C@@H]3CCCN3C(=O)[C@H](CC(N)=O)NC(=O)[C@H](CC(N)=O)NC1=O)C(=O)N[C@@H](CO)C(=O)N[C@@H](CC(=O)O)C(=O)N1CCC[C@H]1C(=O)N[C@@H](CCCNC(=N)N)C(=O)N2` (H-GCCSDPRCNMNNPDYC-NH2; disulfide 2-8, 3-16), the pKi in assay [1] stood at 7.57. In assay [2], this compound showed a Ki above 100 µM. Moreover, the half-maximal inhibitory concentration (IC50) in assay [3] was 0.347 µM.
`C[C@@H]1NC(=O)[C@H](C)NC(=O)[C@@H]2CSSC[C@H](NC(=O)CNC(=O)CN)C(=O)N[C@@H](CSSC[C@@H](C(=O)O)NC(=O)[C@H](Cc3ccc(OS(=O)(=O)O)cc3)NC(=O)[C@H](CC(=O)O)NC(=O)[C@H](CCC(N)=O)NC(=O)[C@H](CC(N)=O)NC(=O)[C@H](CC(N)=O)NC1=O)C(=O)N[C@@H](CO)C(=O)N[C@@H](Cc1cnc[nH]1)C(=O)N1CCC[C@H]1C(=O)N[C@@H](C)C(=O)N2` showed a negative-log Ki (pKi) in assay [1] of 8.66. Further, the Ki in assay [2] was above 100 µM.
`CSCC[C@@H]1NC(=O)[C@H](CC(N)=O)NC(=O)[C@@H]2CSSC[C@H](NC(=O)CN)C(=O)N[C@@H](CSSC[C@@H](C(N)=O)NC(=O)[C@H](Cc3ccc(OS(=O)(=O)O)cc3)NC(=O)[C@H](CC(=O)O)NC(=O)[C@@H]3CCCN3C(=O)[C@H](CC(N)=O)NC(=O)[C@H](CC(N)=O)NC1=O)C(=O)N[C@@H](CO)C(=O)N[C@@H](CC(=O)O)C(=O)N1CCC[C@H]1C(=O)N[C@@H](CCCNC(=N)N)C(=O)N2` (H-GCCSDPRCNMNNPD[sY]C-NH2; disulfide 2-8, 3-16) had a pKi in assay [1] of 8.38. Moreover, in assay [2], the Ki is above 100 µM. Moreover, the 50% inhibitory concentration (IC50) in assay [3] was 0.0646 µM.
On the same counts, the results for `CSCC[C@@H]1NC(=O)[C@H](CC(N)=O)NC(=O)[C@@H]2CSSC[C@H](NC(=O)CN)C(=O)N[C@@H](CSSC[C@@H](C(=O)O)NC(=O)[C@H](Cc3ccc(O)cc3)NC(=O)[C@H](CC(=O)O)NC(=O)[C@@H]3CCCN3C(=O)[C@H](CC(N)=O)NC(=O)[C@H](CC(N)=O)NC1=O)C(=O)N[C@@H](CO)C(=O)N[C@@H](CC(=O)O)C(=O)N1CCC[C@H]1C(=O)N[C@@H](CCCNC(=N)N)C(=O)N2` (H-GCCSDPRCNMNNPDYC-OH; disulfide 2-8, 3-16) are 6, above 100 µM and 1.35 µM.

For the origin of these results see ChEMBL document CHEMBL5136968, “Posttranslational modifications of α-conotoxins: sulfotyrosine and C-terminal amidation stabilise structures and increase acetylcholine receptor binding” (RSC Med Chem, 2021).
